# What was measured:
# Assay type in all cases: functional
# [1] = system: Aspergillus flavus; assay: Antifungal activity against Aspergillus flavus at 5 mg/ml by agar disc diffusion method; settings: read-out: DIZ
# [2] = Antitumor activity against mouse EAC cells assessed as inhibition of cell viability at 100 ug/ml by Trypan blue assay; settings: Ehrlich
# Summary of the method: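 EAC cells were taken by needle aspiration of ascitic fluid from preinoculated mice and diluted 1:10 in saline. Then 0.1 mL of cell suspension, 0.8 mL RPMI 1640 and 0.1 mL compound were incubated 2 h at 37 °C. Dead cells were counted by trypan blue exclusion, and % non-viable = non-viable/total cells × 100.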
# [3] = system: Bacillus subtilis; assay: Antibacterial activity against Bacillus subtilis NCTC 1040 at 5 mg/ml after 24 hrs by agar disc diffusion method; settings: NCTC 1040, 24 h, read-out: DIZ
# Summary of the method: (§1)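 Agar well-diffusion using 1 cm wells, each loaded with 100 of compound solution (5 mg/mL in DMF). Bacteria were maintained on nutrient agar and plated as a standard suspension. Plates were incubated 24 h at 35 °C, and inhibition zone diameters were measured.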
# [4] = system: Staphylococcus aureus; assay: Antibacterial activity against Staphylococcus aureus NCTC 7447 at 5 mg/ml after 24 hrs by agar disc diffusion method; settings: NCTC 7447, 24 h, read-out: DIZ; summary of the method: as §1
# [5] = system: Candida albicans; assay: Antifungal activity against Candida albicans IMRU 3669 at 5 mg/ml by agar disc diffusion method; settings: read-out: DIZ
# [6] = system: Micrococcus luteus; assay: Antibacterial activity against Sarcina lutea ATCC 934 at 5 mg/ml after 24 hrs by agar disc diffusion method; settings: ATCC 934, 24 h, read-out: DIZ; summary of the method: as §1
# [7] = system: Escherichia coli; assay: Antibacterial activity against Escherichia coli NCTC 10416 at 5 mg/ml after 24 hrs by agar disc diffusion method; settings: NCTC 10416, 24 h, read-out: DIZ; summary of the method: as §1
SMILES,zone of inhibition at 5000 µg/mL [1],inhibition at 100 µg/mL [2],zone of inhibition at 5000 µg/mL [3],zone of inhibition at 5000 µg/mL [4],zone of inhibition at 5000 µg/mL [5],zone of inhibition at 5000 µg/mL [6],zone of inhibition at 5000 µg/mL [7]
Cc1ccc(N2C(=N)C(=S)N(c3ccccc3)C2=O)cc1,15 mm,10%,21 mm,21.5 mm,22 mm,18 mm,20 mm
CSc1ccc(N2C(=N)C(=S)N(c3ccccc3)C2=O)cc1,18 mm,1%,23.5 mm,24 mm,24 mm,25 mm,25.5 mm
COc1ccc(N2C(=N)C(=S)N(c3ccccc3)C2=O)cc1,18 mm,50%,19 mm,18 mm,21 mm,25 mm,25 mm
CSc1ccc(N2C(=N)C(=S)N(c3ccc(Cl)cc3)C2=O)cc1,15 mm,20%,16.5 mm,16 mm,16.5 mm,15 mm,15.5 mm
COc1ccc(N2C(=N)C(=S)N(c3ccc(Cl)cc3)C2=O)cc1,17.5 mm,0.5%,20 mm,19.5 mm,22 mm,22 mm,23.5 mm
Cc1ccc(N2C(=N)C(=S)N(c3ccc(Cl)cc3)C2=O)cc1,14 mm,10%,16 mm,12 mm,12 mm,21 mm,17 mm
CSc1ccc(N2C(=N)C(=S)N(c3ccc(Br)cc3)C2=O)cc1,15 mm,40%,19.5 mm,19 mm,16 mm,15 mm,15.5 mm
COc1ccc(N2C(=N)C(=S)N(c3ccc(Br)cc3)C2=O)cc1,18 mm,10%,18 mm,13 mm,12 mm,19 mm,16 mm
Cc1ccc(N2C(=N)C(=S)N(c3ccc(Br)cc3)C2=O)cc1,15 mm,20%,18 mm,18 mm,14 mm,14 mm,16.5 mm
N=C1C(=S)N(c2ccc(Br)cc2)C(=O)N1Cc1ccccc1,15 mm,45%,17 mm,15.5 mm,17 mm,18 mm,18.5 mm
CSc1ccc(N2C(=N)C(=S)N(c3ccc(I)cc3)C2=O)cc1,15 mm,10%,16 mm,16.5 mm,16.5 mm,14 mm,14.5 mm
COc1ccc(N2C(=N)C(=S)N(c3ccc(I)cc3)C2=O)cc1,18 mm,20%,19.5 mm,18.5 mm,23 mm,18 mm,19 mm
Cc1ccc(N2C(=N)C(=S)N(c3ccc(I)cc3)C2=O)cc1,14 mm,40%,16.5 mm,17 mm,17 mm,13 mm,14 mm

# — ChEMBL document CHEMBL1782009, “Synthesis and characterization of new types of halogenated and alkylated imidazolidineiminothiones and a comparative study of their antitumor, antibacterial, and antifungal activities” (Eur J Med Chem, 2011)
